Screening results deposited in PubChem by Broad Institute.
A selection: hits, their analogues and other compounds. The true share with any hit is near 2.2%.
FN deposition inh: inhibitors of fibronectin matrix deposition, primary screen, AH1F cells, Alexa488-fibronectin fluorescence, plate reader; AH1F fibroblasts, overnight; inhibition, % at 12.6 µM; 350,000 tested, 0.086% active;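 active means mean inhibition across replicates of 30% or more, regardless of how many single replicates reach that level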;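 further: positive control wells lacked labelled fibronectin entirely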
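Material: AH1F fibroblast monolayer depositing Alexa488-labelled fibronectin into matrix / Amount: 10000 AH1F cells per well / Signal: fluorescence 485/525 nm / Medium: DMEM, 2% serum / Compound: single dose, pinned / Incubation: 1 h cell adhesion before compound, then overnight fibronectin incubation / Reagent: Alexa488-FN, 24 nM final / Read-out: inhibition of fibronectin deposition signal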
PGC1a acetyl inh: inhibitors of PGC1a acetylation signal, primary screen, cell-based, U2OS, AlphaScreen, inhibitor mode; AlphaScreen anti-acetyl-lysine; with virally co-expressed GCN5 acetyltransferase; inhibition, % at 15.6 µM; 350,000 tested, 0.17% active; AID 651687, 2012;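 active means every replicate shows inhibition of at least 40%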;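 further: 0% = neutral control wells and 100% = positive control wells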
FGF22 binding: binders of human FGF22 protein, primary screen, FGF22 synaptogenesis inhibitor project, biophysical, thermal shift, single point | Fibroblast growth factor 22 (Homo sapiens), Q9HCT0 | AID 651658, 2012 | 340,000 tested, 1.5% active | recombinant FGF22 thermal shift, SYPRO orange fluorescence; percent of sucrose octasulfate shift, DMSO zero | activity (Tm shift, normalised), % at 9.99 µM;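 active means mean Tm shift, scaled 0 neutral to 100 positive control, at about 1.3% or above, every replicate too, limit read from the data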
Target sequence (Q9HCT0 whole entry, looked up): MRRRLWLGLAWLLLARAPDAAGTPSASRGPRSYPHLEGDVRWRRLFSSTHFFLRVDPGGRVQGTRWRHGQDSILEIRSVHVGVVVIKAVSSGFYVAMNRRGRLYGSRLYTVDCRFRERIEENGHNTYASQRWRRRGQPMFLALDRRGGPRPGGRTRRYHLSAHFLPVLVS
ERAP1 HTS inh: human ERAP1 aminopeptidase inhibitors, primary screen, biochemical, single point, plate reader | Endoplasmic reticulum aminopeptidase 1 (Homo sapiens), Q9NZ08 | recombinant ERAP1, Leu-AMC fluorescence, 60 min | inhibition, % at 10.7 µM | 340,000 tested, 0.15% active;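 active means mean replicate inhibition of at least 30%, or all replicates individually reaching that 30% level; inactive means mean below 30% and not every replicate reaching it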;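 further: 0% = neutral control wells and 100% = L-leucinethiol positive control wells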
SIRT5 inh: SIRT5 desuccinylase inhibitors, primary screen, biochemical, fluorescence imaging, single point, set 5; Purified SirT5, succinyl-peptide AMC, trypsin-coupled fluorescence; 330,000 tested, 1.1% active; inhibition, % at 15 µM; AID 652115, 2013; in the data active means inhibition above about 15%
Target sequence (Q9NXA8 whole entry, looked up): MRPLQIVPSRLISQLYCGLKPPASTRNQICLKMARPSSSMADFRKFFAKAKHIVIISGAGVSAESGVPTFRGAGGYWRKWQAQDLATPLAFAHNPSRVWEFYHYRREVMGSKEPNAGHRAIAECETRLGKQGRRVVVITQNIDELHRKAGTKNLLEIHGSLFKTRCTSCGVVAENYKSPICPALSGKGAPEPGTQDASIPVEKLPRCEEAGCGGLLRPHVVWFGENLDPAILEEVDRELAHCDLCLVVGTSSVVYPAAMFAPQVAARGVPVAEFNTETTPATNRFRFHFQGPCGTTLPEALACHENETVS
Numbers without * were called inactive; · = no result shown.

SMILES	FN deposition inh	PGC1a acetyl inh	FGF22 binding	ERAP1 HTS inh	SIRT5 inh
CCCCCCN1C[C@H](O)[C@@H](n2cc(COC(=O)c3ccccc3)nn2)C[C@@H]1c1ccc(Cl)cc1	10	4	0	2	15*
CC(C)C(NS(=O)(=O)c1ccc2c(c1)Cc1cc(S(=O)(=O)NC(C(=O)O)C(C)C)ccc1-2)C(=O)O (stereo not given)	-15	-14	0	2	25*
CO[C@H]1CN(C)C(=O)c2cc(NC(=O)NC3CCCC3)ccc2OC[C@H](C)N(CC2CC2)C[C@@H]1C	4	6	·	-1	7
OCC(O)C1OC(Nc2ccc(Br)cc2)C(O)C1O (stereo not given)	·	-2	43*	3	1
Cc1ccccc1-c1cnc2c(c1)C(=O)N([C@@H](C)CO)C[C@H](C)[C@@H](CN(C)Cc1ccncc1)O2	·	4	0	6	3
C[C@H](NC(=O)C[C@@H]1C=C[C@H](NC(=O)Cc2ccccn2)[C@H](CO)O1)c1ccccc1	20	0	0	-1	-2
C[C@@H]1CCCCO[C@H](CN(C)C(=O)c2ccccc2)[C@H](C)CN([C@@H](C)CO)C(=O)c2cc(NS(=O)(=O)c3ccc(F)cc3)ccc2O1	·	-12	0	1	8
COc1cccc(C(=O)NCC(=O)N/N=C/c2cccc(OC(=O)c3ccc([N+](=O)[O-])cc3)c2)c1	-2	·	43*	-3	-2
CCc1c(C(=O)OCc2ccccc2)[nH]c(C)c1C	10	-3	0	-2	-5
COCC(=O)N(C)C[C@H]1N[C@@](C)(C(=O)OC)[C@H]2C(=O)N(Cc3ccccc3)C(=O)[C@@H]12	4	·	43*	-1	·
Cc1ccc(Cn2ccc(NC(=O)c3noc4c3CCc3ccccc3-4)n2)cc1	-7	1	·	·	·
C[C@@H]1CN([C@@H](C)CO)C(=O)Cc2cc(NC(=O)Cn3cnnn3)ccc2O[C@@H]1CN(C)Cc1ccc(Cl)c(Cl)c1	-2	4	0	1	-5
CC(=O)NC1=NC(=O)/C(=C/c2cc(C)n(-c3cccc(C(=O)O)c3)c2C)S1	3	7	43*	10	20*
COc1ccc(NC(=O)C(Cl)=C(Cl)Cl)cn1	19	-101	0	-2	-2
C[C@@H]1CN([C@@H](C)CO)S(=O)(=O)c2ccc(C#CC(C)(C)O)cc2O[C@H]1CN(C)Cc1ccccc1	4	2	0	-2	11
CC(=O)OCC1=C(C(=O)O)N2C(=O)C(NC(=O)Cn3nc(C(F)F)c(Cl)c3C)C2SC1 (stereo not given)	6	·	43*	1	-4
COc1ccc(NC(=O)Nc2ccc3c(c2)C(=O)N([C@@H](C)CO)C[C@H](C)[C@@H](CN(C)C(=O)Nc2ccc(F)cc2)OCCCC[C@H](C)O3)cc1	-7	-12	0	0	17*
COc1ccc(C2c3ccc4ccccc4c3Oc3ncn(CCN4CCOCC4)c(=N)c32)cc1OC (stereo not given)	30*	·	0	-3	-4
Cc1cccn2c(=O)c(C=O)c(N3CCN(c4ccccc4)CC3)nc12	-2	·	43*	4	2
O=S(=O)(c1ccc(F)cc1)N1CCCCN2[C@H](C1)[C@H](c1ccc(-c3ccccc3F)cc1)[C@@H]2CO	·	-6	0	0	17*
COc1ccc(-c2[nH]ncc2CN2CCC(OCc3cccnc3)CC2)c(F)c1	11	-7	0	-4	-1
CC(C)N(Cc1cn(C)nc1-c1cccc(Cl)c1)Cc1nccn1C	·	-7	43*	-2	-6
CCOC(=O)N1CCc2c(sc(NC(=O)c3ccc(S(=O)(=O)N4CCCC4)cc3)c2C#N)C1	1	17	1	31*	9
CC(C)NC(C(=O)Nc1cc(Cl)cc(Cl)c1)c1ccccc1 (stereo not given)	·	-13	·	·	·
C=CCNC(=O)COc1c(C)ccc(C)c1C	0	-2	42	4	23*
SMILES	FN deposition inh	PGC1a acetyl inh	FGF22 binding	ERAP1 HTS inh	SIRT5 inh
O=S(=O)(N[C@@H]1CC[C@H](CCn2cc(C3(O)CCCC3)nn2)O[C@H]1CO)c1ccc(Cl)cc1	·	-15	0	0	1
O=S(=O)(c1ccccc1F)N1CC[C@@H]2[C@H]1c1cc(-c3ccccc3)ccc1N[C@@H]2CO	-2	3	0	0	9
O=C(O)c1ccc(N2C(=O)c3cccc(Oc4ccc(Cl)cc4)c3C2=O)cc1	11	-11	44*	10	3
Cc1nnc(NC(=O)CSc2ncc(-c3ccccc3)[nH]2)s1	-6	88*	0	0	7
Cc1noc(C)c1S(=O)(=O)Nc1ccc2c(c1)C(=O)N([C@@H](C)CO)C[C@@H](C)[C@@H](CN(C)Cc1ccc(C(F)(F)F)cc1)OCCCC[C@@H](C)O2	·	15	0	0	27*
C[C@@H]1CN([C@@H](C)CO)S(=O)(=O)c2ccc(C#CC3CCCC3)cc2O[C@H]1CN(C)C(=O)Cc1ccccc1	·	16	0	2	2
O=C(N[C@H]1CC[C@@H](CCn2cc(-c3ccccc3)nn2)O[C@@H]1CO)c1ccccc1F	6	3	0	2	-1
COc1ccc(C2CCCN2C(=O)Nc2ccc(C)c(C)c2)cc1OC (stereo not given)	-1	-2	0	-6	16*
C[C@H](CO)N1C[C@H](C)[C@H](CN(C)C(=O)Nc2cccc3ccccc23)Oc2ccc(NC(=O)Cn3cnnn3)cc2CC1=O	3	-8	0	·	·
CO[C@H]1CN(C)C(=O)c2ccc(NC(=O)C3CCCCC3)cc2OC[C@H](C)NC[C@H]1C	2	·	0	-2	5
Cn1c(Cc2ccccc2)nnc1SCc1cc(=O)n2ccsc2n1	-2	1	0	3	2
O=C(C[C@H]1C[C@H]2c3cc(NC(=O)CC4CC4)ccc3O[C@H]2[C@@H](CO)O1)NCC(F)(F)F	-13	5	0	-4	1
C[C@H](CO)N1C[C@H](C)[C@@H](CN(C)C(=O)C2CCCCC2)Oc2cc(-c3ccncc3)ccc2S1(=O)=O	·	1	·	·	·
COC1=CC(=O)c2nc(Cl)ccc2C1=O	10	·	0	2	3
Cc1cccc(/C=N/NC(=O)CN2CCCCCCC2)c1	-1	·	0	-5	0
C/C=C/c1ccc2c(c1)O[C@@H](CN(C)C(=O)NC1CCCCC1)[C@H](C)CN([C@@H](C)CO)S2(=O)=O	-13	-8	0	0	-4
COc1ccc(NC(=O)Nc2ccc3c(c2)C(=O)N([C@H](C)CO)C[C@H](C)[C@@H](CN(C)S(=O)(=O)c2c(C)noc2C)OCCCC[C@@H](C)O3)cc1	·	0	0	·	·
Cc1cccc(NC(=S)Nn2cnnc2)c1C	3	·	43*	-1	-4
O=C(COC(=O)c1ccc(Cl)nc1)NCCNC(=O)COC(=O)c1ccc(Cl)nc1	4	·	0	3	-1
